ChEMBL document CHEMBL1156009, “Eleven amino acid glucagon-like peptide-1 receptor agonists with antidiabetic activity” (J Med Chem, 2009)
Active and inactive are the calls of the source. The calls are words filed in the database; no cut-off is given here. Square brackets hold non-standard residues; d marks the D form. Peptide text beside a SMILES is read from it. Bip(2'-Et-4'-OMe) = CCc1cc(OC)ccc1-c1ccc(C[C@H](N)C(=O)O)cc1; Bip(2'-Me) = Cc1ccccc1-c1ccc(C[C@H](N)C(=O)O)cc1; αMePhe(2,6-F2) = C[C@](N)(Cc1c(F)cccc1F)C(=O)O; αMePhe(2-F) = C[C@](N)(Cc1ccccc1F)C(=O)O; Aib = CC(C)(N)C(=O)O

Experiments:
[1] = target: Glucagon-like peptide 1 receptor (Homo sapiens, UniProt P43220); test: Agonist activity at human GLP1R expressed in CHO cells assessed as stimulation of intracellular [3H]cAMP accumulation after 30 mins by scintillation proximity assay; format: functional, cell-based
Glucagon-like peptide 1 receptor (Homo sapiens, UniProt P43220), sequence (P43220 whole entry): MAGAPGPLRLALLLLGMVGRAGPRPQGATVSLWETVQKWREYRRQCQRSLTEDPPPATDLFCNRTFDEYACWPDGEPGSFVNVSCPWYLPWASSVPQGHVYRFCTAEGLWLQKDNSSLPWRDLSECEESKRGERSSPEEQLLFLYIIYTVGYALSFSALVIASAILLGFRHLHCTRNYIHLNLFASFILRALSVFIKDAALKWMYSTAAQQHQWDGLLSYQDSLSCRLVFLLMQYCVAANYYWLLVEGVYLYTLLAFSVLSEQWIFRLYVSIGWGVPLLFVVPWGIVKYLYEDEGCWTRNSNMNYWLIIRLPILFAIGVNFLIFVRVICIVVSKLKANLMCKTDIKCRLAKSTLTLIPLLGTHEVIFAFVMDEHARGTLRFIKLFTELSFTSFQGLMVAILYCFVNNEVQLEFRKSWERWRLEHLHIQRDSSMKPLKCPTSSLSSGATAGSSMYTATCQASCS
In short: (§1)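 CHO cells stably expressing human or mouse GLP-1R, grown in F-12 with 10% FBS plus Geneticin (0.4 mg/mL human, 1 mg/mL mouse), plated 2×10^4/well overnight. Half-log dilutions made in DMSO, then in DPBS with 0.1 mM IBMX and 0.05% BSA (final 1% DMSO). Cells exposed 30 min. cAMP read by SPA and converted to pmol via standard curve. Duplicates, at least three separate runs.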

[2] = target: T1, Glucagon-like peptide 1 receptor (Mus musculus, UniProt O35659); test: Agonist activity at mouse GLP1R expressed in CHO cells assessed as stimulation of intracellular [3H]cAMP accumulation by scintillation proximity assay; format: functional, cell-based; in short: as §1
T1 sequence (O35659 whole entry): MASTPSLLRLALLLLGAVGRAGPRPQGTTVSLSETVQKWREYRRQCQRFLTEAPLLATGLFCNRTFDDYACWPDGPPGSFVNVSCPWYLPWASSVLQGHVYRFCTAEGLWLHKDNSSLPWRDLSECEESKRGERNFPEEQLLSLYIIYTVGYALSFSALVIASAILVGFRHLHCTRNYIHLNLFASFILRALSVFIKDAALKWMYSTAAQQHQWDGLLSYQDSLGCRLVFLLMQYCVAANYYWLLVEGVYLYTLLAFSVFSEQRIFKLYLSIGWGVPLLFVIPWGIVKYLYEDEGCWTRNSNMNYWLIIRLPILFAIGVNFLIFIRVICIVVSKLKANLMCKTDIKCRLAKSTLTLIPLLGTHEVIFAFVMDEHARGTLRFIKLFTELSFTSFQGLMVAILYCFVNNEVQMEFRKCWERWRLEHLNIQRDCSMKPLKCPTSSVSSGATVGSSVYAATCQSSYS

Mus musculus [3] = test: Antidiabetic activity in insulin-resistant ob/ob mouse assessed as reduction in plasma glucose level at 300 nmol/kg, sc administered 30 mins before glucose infusion measured after 30 to 180 mins of glucose challenge by intraperitoneal glucose tolerance test; format: functional, organism-based
In short: (§2)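 Male ob/ob mice, 19 weeks old, 6 per group, randomized on fed glucose and body weight. After an 18 h fast, single sc dose in 1:1 propylene glycol/20 mM sodium phosphate pH 7.4 (0.1 mL/100 g) at -30 min. 2 g/kg glucose (50%) given ip at time 0. Tail bleeds at 0, 30, 60, 120 and 180 min into K-EDTA. Glucose measured on analyzer, insulin by ultrasensitive mouse ELISA. ANOVA with Dunnett's test versus vehicle.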

Mus musculus [4] = test: Antidiabetic activity in insulin-resistant ob/ob mouse assessed as increase in plasma insulin level at 300 nmol/kg, sc administered 30 mins before glucose infusion measured after 30 mins of glucose challenge by intraperitoneal glucose tolerance test; format: functional, organism-based; in short: as §2
Mus musculus [5] = test: Antidiabetic activity in insulin-resistant ob/ob mouse assessed as increase in plasma insulin level at 300 nmol/kg, sc administered 30 mins before glucose infusion measured after 60 mins of glucose challenge by intraperitoneal glucose tolerance test; format: functional, organism-based; in short: as §2
[6] = Cmax in insulin-resistant ob/ob mouse at 300 nmol/kg, sc up to 24 hrs by LC-MS/MS analysis; format: ADME, organism-based; parameters: dose 300 nmol/kg, route subcutaneous; settings: in vivo
In short: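 ob/ob mice dosed sc at 300 nmol/kg in 1:1 propylene glycol/20 mM sodium phosphate pH 7.4. Plasma sampled at 1, 2, 4, 6, 8 and 24 h and quantified by LC-MS/MS.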

Canis familiaris = test: Tmin in Beagle dog at 67 ug/kg, sc by LC-MS/MS analysis; format: ADME, organism-based, Canis lupus familiaris; settings: in vivo, 0.067 mg/kg
[7] = Mean residence time in Beagle dog at 67 ug/kg, sc by LC-MS/MS analysis; format: ADME, organism-based, Canis lupus familiaris; settings: in vivo, 0.067 mg/kg
[8] = Half life in patient with type 2 diabetes at 2.5 to 25 nmol, iv administered as bolus dose; format: ADME, organism-based; settings: human, in vivo
[9] = target: T2, Gastric inhibitory polypeptide receptor (Homo sapiens, UniProt P48546); test: Agonist activity at GIPR; format: functional
T2 sequence (P48546 whole entry): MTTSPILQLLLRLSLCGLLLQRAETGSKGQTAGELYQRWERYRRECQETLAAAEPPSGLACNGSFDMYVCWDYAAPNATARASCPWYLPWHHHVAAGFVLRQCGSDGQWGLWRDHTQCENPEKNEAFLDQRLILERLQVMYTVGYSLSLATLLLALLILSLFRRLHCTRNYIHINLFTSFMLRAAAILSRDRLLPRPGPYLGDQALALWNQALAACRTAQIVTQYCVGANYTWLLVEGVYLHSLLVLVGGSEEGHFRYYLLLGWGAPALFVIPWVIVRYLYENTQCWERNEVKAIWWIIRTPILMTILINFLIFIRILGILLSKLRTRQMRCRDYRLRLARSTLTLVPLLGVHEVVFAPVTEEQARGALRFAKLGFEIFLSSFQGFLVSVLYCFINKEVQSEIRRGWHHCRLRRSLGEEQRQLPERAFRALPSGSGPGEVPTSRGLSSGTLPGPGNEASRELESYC

Glucagon receptor = Glucagon receptor (Homo sapiens, UniProt P47871); test: Agonist activity at glucagon receptor; format: functional
Glucagon receptor, sequence (P47871 whole entry): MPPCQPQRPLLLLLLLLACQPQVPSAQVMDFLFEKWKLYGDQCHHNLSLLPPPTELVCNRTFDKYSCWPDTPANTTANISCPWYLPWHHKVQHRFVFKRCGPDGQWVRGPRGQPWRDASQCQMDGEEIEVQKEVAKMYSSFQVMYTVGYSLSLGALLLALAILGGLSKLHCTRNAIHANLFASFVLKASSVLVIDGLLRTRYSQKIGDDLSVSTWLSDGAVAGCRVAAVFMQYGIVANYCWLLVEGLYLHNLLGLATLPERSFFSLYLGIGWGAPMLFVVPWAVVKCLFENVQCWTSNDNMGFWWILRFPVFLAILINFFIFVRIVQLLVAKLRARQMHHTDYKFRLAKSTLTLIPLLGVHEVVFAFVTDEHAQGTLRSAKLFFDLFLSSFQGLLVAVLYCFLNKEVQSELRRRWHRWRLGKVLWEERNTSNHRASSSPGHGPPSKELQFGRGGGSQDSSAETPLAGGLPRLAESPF

[10] = Agonist activity at PACAP receptor; format: functional
[11] = Agonist activity at VIP receptor; format: functional
[12] = target: T3, Parathyroid hormone/parathyroid hormone-related peptide receptor (Homo sapiens, UniProt Q03431); test: Agonist activity at PTHR; format: functional
T3 sequence (Q03431 whole entry): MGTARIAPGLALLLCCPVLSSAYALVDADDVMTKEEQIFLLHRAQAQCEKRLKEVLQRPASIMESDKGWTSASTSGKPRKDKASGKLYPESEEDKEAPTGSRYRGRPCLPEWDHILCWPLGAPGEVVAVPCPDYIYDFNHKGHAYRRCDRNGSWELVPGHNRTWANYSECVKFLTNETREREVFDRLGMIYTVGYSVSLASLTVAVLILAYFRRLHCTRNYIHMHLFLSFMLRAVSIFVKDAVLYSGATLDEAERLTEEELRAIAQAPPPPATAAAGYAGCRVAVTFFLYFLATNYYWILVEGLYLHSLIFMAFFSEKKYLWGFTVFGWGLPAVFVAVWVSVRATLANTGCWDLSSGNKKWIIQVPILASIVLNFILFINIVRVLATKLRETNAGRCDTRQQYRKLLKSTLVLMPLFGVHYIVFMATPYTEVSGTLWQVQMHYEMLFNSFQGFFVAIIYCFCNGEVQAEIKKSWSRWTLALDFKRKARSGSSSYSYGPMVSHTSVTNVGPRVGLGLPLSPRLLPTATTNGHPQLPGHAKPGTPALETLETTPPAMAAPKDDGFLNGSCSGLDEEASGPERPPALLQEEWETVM

Mus musculus [13] = test: Antidiabetic activity in insulin-resistant ob/ob mouse assessed as reduction in plasma glucose level at 30 nmol/kg, sc administered 30 mins before glucose infusion measured after 30 to 180 mins of glucose challenge by intraperitoneal glucose tolerance test; format: functional, organism-based; in short: as §2
Mus musculus [14] = test: Antidiabetic activity in insulin-resistant ob/ob mouse assessed as increase in plasma insulin level at 30 nmol/kg, sc administered 30 mins before glucose infusion measured after 30 to 180 mins of glucose challenge by intraperitoneal glucose tolerance test; format: functional, organism-based; in short: as §2

EC50 [1] [nM]	EC50 [2] [µM]	Cmax [6] [nM]	Tmin (Canis familiaris) [h]	Structure (SMILES)	Activity (Mus musculus [3])	Activity (Mus musculus [4])	Activity (Mus musculus [5])	also measured
0.12	0.0008	> 2000	24	CCc1cc(OC)ccc1-c1ccc(C[C@H](NC(=O)[C@H](CC(=O)O)NC(=O)[C@H](CO)NC(=O)[C@@H](NC(=O)[C@](C)(Cc2c(F)cccc2F)NC(=O)[C@@H](NC(=O)CNC(=O)[C@H](CCC(=O)O)NC(=O)C(C)(C)NC(=O)[C@@H](N)Cc2cnc[nH]2)[C@@H](C)O)[C@@H](C)O)C(=O)N[C@@H](Cc2ccc(-c3ccccc3C)cc2)C(N)=O)cc1 (H-H[Aib]EGT[αMePhe(2,6-F2)]TSD[Bip(2'-Et-4'-OMe)][Bip(2'-Me)]-NH2)	Active	Active	Active	MRT [7]: 20 h
0.034				CC[C@H](C)[C@H](NC(=O)[C@H](Cc1ccccc1)NC(=O)[C@H](CCC(=O)O)NC(=O)[C@H](CCCCN)NC(=O)[C@H](C)NC(=O)[C@H](C)NC(=O)[C@H](CCC(N)=O)NC(=O)CNC(=O)[C@H](CCC(=O)O)NC(=O)[C@H](CC(C)C)NC(=O)[C@@H](NC(=O)[C@H](CO)NC(=O)[C@H](CO)NC(=O)[C@@H](NC(=O)[C@H](CC(=O)O)NC(=O)[C@H](CO)NC(=O)[C@@H](NC(=O)[C@H](Cc1ccccc1)NC(=O)[C@@H](NC(=O)CNC(=O)[C@H](CCC(=O)O)NC(=O)[C@H](C)NC(=O)[C@@H](N)Cc1cnc[nH]1)[C@@H](C)O)[C@@H](C)O)C(C)C)[C@@H](C)O)C(=O)N[C@@H](C)C(=O)N[C@@H](Cc1c[nH]c2ccccc12)C(=O)N[C@@H](CC(C)C)C(=O)N[C@H](C(=O)N[C@@H](CCCCN)C(=O)NCC(=O)N[C@@H](CCCN=C(N)N)C(N)=O)C(C)C				half-life [8]: 2 min
0.087	0.0024	> 2000	8	CCc1cc(OC)ccc1-c1ccc(C[C@H](NC(=O)[C@H](CC(=O)O)NC(=O)[C@H](CO)NC(=O)[C@@H](NC(=O)[C@](C)(Cc2ccccc2F)NC(=O)[C@@H](NC(=O)CNC(=O)[C@H](CCC(=O)O)NC(=O)C(C)(C)NC(=O)[C@@H](N)Cc2cnc[nH]2)[C@@H](C)O)[C@@H](C)O)C(=O)N[C@@H](Cc2ccc(-c3ccccc3C)cc2)C(N)=O)cc1 (H-H[Aib]EGT[αMePhe(2-F)]TSD[Bip(2'-Et-4'-OMe)][Bip(2'-Me)]-NH2)	Active	Active	Active	EC50 [9]: > 10 µM; IC50 [9]: > 10 µM; EC50 (Glucagon receptor): > 10 µM; IC50 (Glucagon receptor): > 10 µM; EC50 [10]: > 10 µM; IC50 [10]: > 10 µM; EC50 [11]: > 10 µM; IC50 [11]: > 10 µM; EC50 [12]: > 10 µM; IC50 [12]: > 10 µM; Activity (Mus musculus [13]): Active; Activity (Mus musculus [14]): Active
